Series [1] in a line: Stability of radiotracer in formulation. It counts as physicochemical.
Series [2] can be described thus: MicroPET imaging in rhesus macaque. The series is classed as in vivo. As to conditions: rhesus macaque n = 1, i.v. bolus, 60 min dynamic scan. The method in brief: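 One mature female rhesus monkey (9.36 kg) was anaesthetised with Telazol, intubated, and maintained on isoflurane, with a hind-limb venous catheter and head secured. Tracer 4.90 mCi was given as a bolus over 1 min. The brain was imaged for 60 min (5×1, 2×2.5, 2×5, 4×10 min frames), with attenuation and scatter correction and 3D MAP reconstruction. A whole-brain volumetric ROI drawn on the summed image gave the TAC.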

Series [3] can be described thus: Dynamic PET/CT imaging in mice. The series is classed as in vivo, mouse. In short, it runs like this: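 Subjects were female C57BL/6 wild-type mice aged 3 months and one male P2Y12R total-KO mouse (C57BL/6 background, 11 months), under isoflurane (2–3.5% induction, 1–2.5% maintenance). Tracer was given by tail vein at 300 μCi, formulated in saline with 10% ethanol. Imaging was 60 min list-mode dynamic PET (4×15 s, 4×1 min, 11×5 min), OSEM-3D with scatter and attenuation correction, then CT. ROIs were applied to dynamic data to give TACs in %ID/g.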

The nature of series [4]: In vitro human plasma stability of radiotracer. As to conditions: 37 °C, HPLC. The series is classed as in vitro ADME. The method in brief:
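Formulated radiotracer (46 μCi) was mixed into human plasma, with aliquots held at 37 °C. Aliquots were quenched at 0, 5, 15, 30 and 60 min with ice-cold MeCN and centrifuged at 12,500g for 10 min. Supernatant went to radio-HPLC (C18, 70–95% MeCN with 0.1% TFA over 15 min). Controls of tracer without plasma were run at 0 and 60 min.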

The conditions of series [5]: mouse, in vivo, 1 h.
The test system of series [6] is other purinergic receptors. The conditions noted are these: cited from earlier work.
For series [7] the following is noted: determined at pH 6.8; cited from earlier work.
Series [8] is described as follows: Microsome stability assay. As to conditions: 1 μM test compound, NADPH, 37 °C. The series is classed as in vitro ADME, mouse. In short, it runs like this:
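Mouse liver microsomes in 100 mM K₃PO₄ pH 7.4 with 10 mM MgCl₂ and 1 μM test compound were pre-incubated 10 min at 37 °C. Reactions were started with 1 mM NADPH. They were quenched at 0, 10, 20 and 40 min with stop solution in acetonitrile, centrifuged at 4000g for 20 min, diluted in 0.1% formic acid and quantified by LC-MS/MS.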

For the next series, the system named is P2Y12R. As to conditions: read-out: IC50 (affinity); cited from earlier work.
The next series concerns Caco-2 cells. As to the kind of experiment: Caco-2 permeability assay. It counts as in vitro ADME. The conditions noted are these: 10 μM, pH 7.4, 2 h. The method in brief: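 Caco-2 cells grown in DMEM under 5% CO₂, seeded at 5 × 10⁵/well on polycarbonate filter inserts and differentiated 21 ± 4 days. Test compound at 10 μM final in HBSS with 25 mM HEPES, pH 7.4, 37 °C, added donor side. A→B and B→A runs were done with and without elacridar. Receiver was sampled over 2 h and donor at 0 and 2 h, then analysed by LC-MS/MS. Papp = […]/(A × C₀,donor) × 10⁶.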
For orientation: Passage across Caco-2 layers is used to estimate intestinal permeability.

The mark [9] stands for this setting: mice, i.v., 5 min post injection.

Entries after “also recorded” stand apart in the source; their conditions may differ.

As for `CCOC(=O)c1cc([11C]#N)c(N2CCC(C(=O)NS(=O)(=O)Cc3ccccc3)CC2)nc1C` [[^11C]AZD1283], the “intact tracer after incubation in formulation” value in [1] (90 min in formulation (saline with 10% ethanol)) is given as more than 99%. The “time stable in formulation and resistant to radiolysis” value in series [1] (post end-of-synthesis) is on record as more than 90 min. Also, in [2], the “peak brain uptake (PET)” value is on record as 0.37 SUV. Also, in [3] (P2Y12R total KO male mouse n = 1, 60 min dynamic scan), the “CNS uptake in P2Y12R knockout mouse (PET)” value is “no CNS uptake”. Also, in series [3] (setting [9]), the “brain uptake (PET)” value is recorded as 0.55 ± 0.37 %ID/g and the “liver uptake (PET)” value was determined as 58.28 ± 18.75 %ID/g. Moreover, the “brain peak uptake (PET)” value in [3] (naïve wild-type mice n = 3, i.v., 15 s post injection) was 3.46 ± 2.0 %ID/g. For the same molecule, the “loss of parent / radio-metabolites in human plasma” value in [4] (0-60 min incubation) is “no loss of parent or detection of radio-metabolites; also recorded: no loss of parent tracer or appearance of radio-metabolites”. The “intact tracer after incubation in human serum” value in series [4] (60 min incubation) was more than 99%. Besides, in series [5], the “ex vivo biodistribution, blood” value is reported as 0.9% ± 0.40 %ID/g; the “ex vivo biodistribution, brain” value was 0.02% ± 0.01 %ID/g; the “ex vivo biodistribution, liver” value is 106 ± 29.70 %ID/g.

`CCOC(=O)c1cc(C#N)c(N2CCC(C(=O)NS(=O)(=O)Cc3ccccc3)CC2)nc1C` [AZD1283]: the “selectivity for P2Y12R over other purinergic receptors” value in series [6] was “selective for P2Y12R over other purinergic receptors”. Further, the pH-dependent lipophilicity (logD) (commonly lipophilicity at a set pH, counting ionised and neutral species) in series [7] was 2.8. Besides, the “half-life in mouse liver microsomes” value in [8] turned out to be 37 min. In addition, in the series with P2Y12R, the IC50 (as a rule, the concentration that inhibits the measured activity by half) is 11 nM. In addition, the “Caco-2 efflux ratio BA/AB” value in the series with Caco-2 cells turned out to be 5.3. For the same molecule, the “Caco-2 apparent permeability AB” value in the series on Caco-2 cells (A→B) turned out to be 4.48.
